Test results as given in ChEMBL document CHEMBL4007422 (J Med Chem, 2017).
Active and inactive are the calls of the source. The calls are words filed in the database; no cut-off is given here.

Tests used:
Rattus norvegicus [1] = test: Increase in acetylcholine level in Wistar rat ventral hippocampus at 1 mg/kg, po in presence of 1 mg/kg of donepezil and memantine administered sc 30 mins post compound treatment measured after 4 hrs by LC-MS/MS based microdialysis method relative to control; assay type: functional
Summary of the method: (§1)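 Male Wistar rats (240−300 g) fitted under isoflurane with a ventral hippocampal guide cannula (AP −5.2, ML +5.0, DV −3.8 mm from bregma). Probe (4 mm membrane) inserted 16 h before study. Perfusion with aCSF pH 7.2 at 1.5 μL/min, 2 h stabilization, five basal 20-min samples. Test agent given p.o.; donepezil and memantine (1 mg/kg s.c. each) given 30 min later in combination arms. Dialysates collected 6 h (4 h for combination), acetylcholine measured by LC-MS/MS, expressed as % of mean basal.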

Salmonella typhimurium [2] = test: Mutagenicity in Salmonella typhimurium TA1535 in absence of metabolic activation; assay type: toxicity; conditions: salmonella enterica subsp. enterica serovar typhimurium
Rattus norvegicus [3] = test: Increase in acetylcholine level in Wistar rat ventral hippocampus at 1 mg/kg, po after 6 hrs by LC-MS/MS based microdialysis method; assay type: functional, organism-based; summary of the method: as §1
Cytochrome P450 2D6 = Cytochrome P450 2D6 (Homo sapiens, UniProt P10635); test: Inhibition of CYP2D6 in human liver microsomes in presence of NADPH by LC-MS/MS analysis
Sequence of Cytochrome P450 2D6 (P10635 whole entry): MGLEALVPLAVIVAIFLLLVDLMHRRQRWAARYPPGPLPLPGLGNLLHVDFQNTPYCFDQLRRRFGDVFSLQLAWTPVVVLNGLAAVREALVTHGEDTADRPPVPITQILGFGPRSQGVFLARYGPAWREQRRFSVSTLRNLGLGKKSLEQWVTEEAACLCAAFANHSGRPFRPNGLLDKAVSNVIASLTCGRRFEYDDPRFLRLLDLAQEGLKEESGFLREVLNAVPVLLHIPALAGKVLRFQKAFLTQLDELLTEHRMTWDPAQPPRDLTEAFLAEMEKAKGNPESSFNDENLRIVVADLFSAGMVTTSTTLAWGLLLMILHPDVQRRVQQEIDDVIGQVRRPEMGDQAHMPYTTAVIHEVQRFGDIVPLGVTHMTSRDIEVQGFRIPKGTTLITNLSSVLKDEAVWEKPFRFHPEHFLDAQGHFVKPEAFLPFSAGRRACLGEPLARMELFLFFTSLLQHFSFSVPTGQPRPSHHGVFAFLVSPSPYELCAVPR

Rattus norvegicus [4] = test: Effect on basal level of acetylcholine in Wistar rat ventral hippocampus at 1 to 3 mg/kg, po after 6 hrs by LC-MS/MS based microdialysis method; assay type: ADME, organism-based; conditions: in vivo; summary of the method: as §1
[5] = Clearance in Beagle dog at 3 mg/kg, iv; assay type: ADME, organism-based, Canis lupus familiaris; conditions: in vivo
[6] = Ratio of drug uptake in Wistar rat brain to plasma at 10 mg/kg, po by LC-MS/MS analysis; assay type: ADME, organism-based; conditions: read-out: BPR
D(3) dopamine receptor = D(3) dopamine receptor (Rattus norvegicus, UniProt P19020); test: Displacement of [3H] 7-OH DPAT from recombinant rat dopamine D3 receptor expressed in CHO cells after 60 mins; assay type: cell-based
Sequence of D(3) dopamine receptor (P19020 whole entry): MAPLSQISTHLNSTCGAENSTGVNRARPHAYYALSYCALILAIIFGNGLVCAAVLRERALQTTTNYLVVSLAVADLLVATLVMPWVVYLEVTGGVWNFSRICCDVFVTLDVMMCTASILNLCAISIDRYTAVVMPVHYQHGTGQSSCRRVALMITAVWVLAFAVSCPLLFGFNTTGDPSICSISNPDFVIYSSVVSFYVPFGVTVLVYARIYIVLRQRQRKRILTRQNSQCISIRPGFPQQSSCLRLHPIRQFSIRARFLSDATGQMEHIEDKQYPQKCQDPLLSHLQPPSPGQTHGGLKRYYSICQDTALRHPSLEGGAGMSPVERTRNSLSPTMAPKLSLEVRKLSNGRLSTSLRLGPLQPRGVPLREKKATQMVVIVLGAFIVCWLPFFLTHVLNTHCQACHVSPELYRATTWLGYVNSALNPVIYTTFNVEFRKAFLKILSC

[7] = Clearance in Wistar rat at 10 mg/kg, iv by LC-MS/MS analysis; assay type: ADME, organism-based; conditions: in vivo
PBL = test: Nonclastogenic effect in human PBL by chromosomal aberration test; assay type: cell-based
Cytochrome P450 3A4 = Cytochrome P450 3A4 (Homo sapiens, UniProt P08684); test: Induction of CYP3A4 activity in human hepatocytes at 0.01 to 1 uM preincubated for 3 days followed by substrate addition measured after 30 mins; assay type: ADME, cell-based; conditions: 0.5 h
Summary of the method: (§2)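 Plateable human hepatocytes exposed to 0.01, 0.1 and 1.0 μM. CYP1A2, CYP2B6 and CYP3A4 induction read as both mRNA expression and enzyme activity.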

Salmonella typhimurium [8] = test: Mutagenicity in Salmonella typhimurium TA98 in absence of metabolic activation; assay type: toxicity; conditions: salmonella enterica subsp. enterica serovar typhimurium
Homo sapiens [9] = species: Homo sapiens; test: Toxicity in human assessed as changes in QTc interval during phase-I clinical trail
[10] = molecular target: Voltage-gated inwardly rectifying potassium channel KCNH2 (Homo sapiens, UniProt Q12809); test: Inhibition of astemizole binding to human ERG
Sequence of Voltage-gated inwardly rectifying potassium channel KCNH2 (Q12809 whole entry): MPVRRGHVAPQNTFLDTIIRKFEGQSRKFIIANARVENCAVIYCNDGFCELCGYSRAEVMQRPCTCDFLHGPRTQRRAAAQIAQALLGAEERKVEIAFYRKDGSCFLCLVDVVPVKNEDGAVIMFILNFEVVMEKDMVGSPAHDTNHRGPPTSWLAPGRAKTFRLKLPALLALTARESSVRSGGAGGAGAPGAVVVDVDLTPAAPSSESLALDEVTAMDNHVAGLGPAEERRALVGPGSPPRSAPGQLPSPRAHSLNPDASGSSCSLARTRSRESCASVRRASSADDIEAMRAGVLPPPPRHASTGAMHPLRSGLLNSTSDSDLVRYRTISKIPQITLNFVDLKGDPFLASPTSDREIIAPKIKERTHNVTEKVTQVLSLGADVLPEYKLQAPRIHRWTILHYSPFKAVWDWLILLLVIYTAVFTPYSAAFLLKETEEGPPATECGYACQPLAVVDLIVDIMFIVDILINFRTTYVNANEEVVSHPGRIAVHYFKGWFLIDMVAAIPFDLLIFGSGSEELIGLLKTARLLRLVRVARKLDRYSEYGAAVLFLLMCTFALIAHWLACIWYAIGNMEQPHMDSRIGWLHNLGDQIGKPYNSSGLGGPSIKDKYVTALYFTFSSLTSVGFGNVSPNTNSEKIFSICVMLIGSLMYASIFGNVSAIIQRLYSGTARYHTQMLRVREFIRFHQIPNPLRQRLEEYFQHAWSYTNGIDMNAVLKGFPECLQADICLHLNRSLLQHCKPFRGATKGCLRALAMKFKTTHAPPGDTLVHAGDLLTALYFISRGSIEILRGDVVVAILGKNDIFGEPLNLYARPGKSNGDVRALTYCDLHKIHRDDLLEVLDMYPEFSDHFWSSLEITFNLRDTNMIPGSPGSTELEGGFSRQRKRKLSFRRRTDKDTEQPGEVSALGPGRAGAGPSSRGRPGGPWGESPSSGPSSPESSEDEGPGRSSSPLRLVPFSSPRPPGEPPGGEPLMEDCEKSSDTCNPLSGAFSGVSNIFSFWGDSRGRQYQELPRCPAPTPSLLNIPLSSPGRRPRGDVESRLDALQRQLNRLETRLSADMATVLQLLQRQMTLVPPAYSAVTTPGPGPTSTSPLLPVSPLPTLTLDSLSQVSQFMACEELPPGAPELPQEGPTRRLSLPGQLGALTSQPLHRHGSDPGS
Summary of the method: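 hERG channel binding assessed as displacement in an astemizole binding assay.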

[11] = Protein binding in human plasma at 1 uM after 6 hrs by LC-MS/MS based rapid equilibrium dialysis method; assay type: ADME, cell-free; conditions: read-out: PPB (converted)
Summary of the method: (§3)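 Plasma protein binding in rat, dog and human plasma determined by equilibrium dialysis.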

Salmonella typhimurium [12] = test: Mutagenicity in Salmonella typhimurium TA1537 in presence of metabolic activation; assay type: toxicity; conditions: salmonella enterica subsp. enterica serovar typhimurium
[13] = Protein binding in dog plasma at 1 uM after 6 hrs by LC-MS/MS based rapid equilibrium dialysis method; assay type: ADME, cell-free, Canis lupus familiaris; conditions: read-out: PPB (converted); summary of the method: as §3
Cytochrome P450 2C9 = Cytochrome P450 2C9 (Homo sapiens, UniProt P11712); test: Inhibition of CYP2C9 in human liver microsomes in presence of NADPH by LC-MS/MS analysis; assay type: ADME
Summary of the method: (§4)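 Pooled human liver microsomes. IC50 determined from isoform-specific marker activities for CYP1A2, 2A6, 2B6, 2C8, 2C9, 2C19 (mephenytoin hydroxylation) and 2E1.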

Hepatocyte = test: Induction of CYP3A4 mRNA expression in human hepatocytes at 0.01 to 1 uM after 3 days by qRT-PCR analysis; assay type: ADME, cell-based; conditions: 72 h; summary of the method: as §2
Cytochrome P450 2C19 = Cytochrome P450 2C19 (Homo sapiens, UniProt P33261); test: Inhibition of CYP2C19 in human liver microsomes using mephenytoin as substrate in presence of NADPH by LC-MS/MS analysis; assay type: ADME; summary of the method: as §4
Sequence of Cytochrome P450 2C19 (P33261 whole entry): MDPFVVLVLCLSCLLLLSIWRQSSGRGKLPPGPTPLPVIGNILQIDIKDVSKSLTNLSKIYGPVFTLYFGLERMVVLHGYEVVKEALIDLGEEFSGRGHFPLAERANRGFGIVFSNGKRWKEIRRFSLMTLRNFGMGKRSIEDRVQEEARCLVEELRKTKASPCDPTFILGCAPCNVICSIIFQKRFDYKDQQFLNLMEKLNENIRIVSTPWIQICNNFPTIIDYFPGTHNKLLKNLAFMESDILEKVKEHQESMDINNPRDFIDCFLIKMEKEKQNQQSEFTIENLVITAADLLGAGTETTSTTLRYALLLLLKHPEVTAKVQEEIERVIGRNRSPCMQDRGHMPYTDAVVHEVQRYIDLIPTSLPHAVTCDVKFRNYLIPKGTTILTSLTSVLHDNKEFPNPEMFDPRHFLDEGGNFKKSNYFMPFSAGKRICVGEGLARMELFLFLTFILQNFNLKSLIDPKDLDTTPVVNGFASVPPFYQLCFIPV

[14] = Oral bioavailability in Beagle dog at 10 mg/kg; assay type: ADME, organism-based, Canis lupus familiaris; conditions: in vivo
[15] = molecular target: Alpha-2A adrenergic receptor (Homo sapiens, UniProt P08913); test: Displacement of [3H] MK-912 from human adrenergic alpha 2A receptor expressed in HT29 cells after 60 mins; assay type: cell-based
Sequence of Alpha-2A adrenergic receptor (P08913 whole entry): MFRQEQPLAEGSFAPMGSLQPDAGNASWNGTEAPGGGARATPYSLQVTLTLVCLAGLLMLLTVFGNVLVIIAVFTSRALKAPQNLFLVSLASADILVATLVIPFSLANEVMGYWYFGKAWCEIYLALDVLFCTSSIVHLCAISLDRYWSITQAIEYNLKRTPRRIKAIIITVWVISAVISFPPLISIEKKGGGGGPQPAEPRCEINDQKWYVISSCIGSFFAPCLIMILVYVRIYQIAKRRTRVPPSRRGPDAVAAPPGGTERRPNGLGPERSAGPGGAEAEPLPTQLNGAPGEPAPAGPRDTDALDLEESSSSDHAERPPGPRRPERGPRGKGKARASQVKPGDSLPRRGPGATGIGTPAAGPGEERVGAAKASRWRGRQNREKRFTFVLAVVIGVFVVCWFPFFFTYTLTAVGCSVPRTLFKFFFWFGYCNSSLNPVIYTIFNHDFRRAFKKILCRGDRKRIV

[16] = Half life in Wistar rat at 10 mg/kg, iv by LC-MS/MS analysis; assay type: ADME, organism-based; conditions: in vivo
[17] = Apparent volume of distribution in Wistar rat at 10 mg/kg, iv by LC-MS/MS analysis; assay type: ADME, organism-based; conditions: in vivo, read-out: Vz
Homo sapiens [18] = test: Toxicity in healthy elderly male human subjects administered as multiple ascending dose for 14 days; conditions: 336 h
Cytochrome P450 2B6 [19] = molecular target: T1, Cytochrome P450 2B6 (Homo sapiens, UniProt P20813); test: Induction of CYP2B6 activity in human hepatocytes at 0.01 to 1 uM preincubated for 3 days followed by substrate addition measured after 30 mins; assay type: ADME, cell-based; conditions: 0.5 h; summary of the method: as §2
T1 sequence (P20813 whole entry): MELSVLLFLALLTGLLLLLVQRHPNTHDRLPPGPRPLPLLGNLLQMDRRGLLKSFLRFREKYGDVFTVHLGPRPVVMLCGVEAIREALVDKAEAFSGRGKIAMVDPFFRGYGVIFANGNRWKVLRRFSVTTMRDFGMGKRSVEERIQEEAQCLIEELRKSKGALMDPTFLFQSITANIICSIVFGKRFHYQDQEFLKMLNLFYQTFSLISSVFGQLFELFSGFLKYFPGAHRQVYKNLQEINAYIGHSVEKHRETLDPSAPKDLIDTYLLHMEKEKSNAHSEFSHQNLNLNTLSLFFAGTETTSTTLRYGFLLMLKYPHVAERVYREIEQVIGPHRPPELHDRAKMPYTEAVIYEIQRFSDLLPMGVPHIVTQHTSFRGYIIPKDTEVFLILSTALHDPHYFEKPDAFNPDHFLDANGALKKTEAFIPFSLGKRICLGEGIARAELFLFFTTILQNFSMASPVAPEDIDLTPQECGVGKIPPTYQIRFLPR

[20] = AUC (0 to t) in Beagle dog at 10 mg/kg, po; assay type: ADME, organism-based, Canis lupus familiaris; conditions: in vivo
Rattus norvegicus [21] = test: Reversal of time-induced amnesia in Wistar rat at 1 to 10 mg/kg, po administered 60 mins prior to testing measured for 3 mins by object recognition test; assay type: functional, organism-based
Summary of the method: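 Time-induced object recognition task in rats. Oral dosing at 1, 3 and 10 mg/kg given 60 min before the test; vehicle water for injection 1 mL/kg p.o.; n = 7−12/group. Exploration of novel versus familiar object compared by paired t-test.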

[22] = molecular target: D(3) dopamine receptor (Homo sapiens) (UniProt P35462); test: Inhibition of recombinant human dopamine D3 receptor expressed in CHOK1 cells at 1 uM by GTPgammaS binding assay; assay type: functional, cell-based
Sequence of D(3) dopamine receptor (Homo sapiens) (P35462 whole entry): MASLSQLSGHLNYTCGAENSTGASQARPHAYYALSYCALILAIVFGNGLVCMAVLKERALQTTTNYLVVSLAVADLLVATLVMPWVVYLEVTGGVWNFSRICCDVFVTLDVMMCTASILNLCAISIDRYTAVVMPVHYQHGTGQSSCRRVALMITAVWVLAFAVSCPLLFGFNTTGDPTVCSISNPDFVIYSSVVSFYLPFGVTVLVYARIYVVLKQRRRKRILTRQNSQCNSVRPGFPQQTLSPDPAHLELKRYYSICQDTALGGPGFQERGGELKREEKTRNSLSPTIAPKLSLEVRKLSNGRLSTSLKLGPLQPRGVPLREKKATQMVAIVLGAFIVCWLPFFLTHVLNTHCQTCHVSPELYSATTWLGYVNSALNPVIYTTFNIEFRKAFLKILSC

[23] = Oral bioavailability in Wistar rat at 10 mg/kg by LC-MS/MS analysis; assay type: ADME, organism-based; conditions: Wistar, in vivo
[24] = AUC (0 to t) in Wistar rat at 10 mg/kg, po by LC-MS/MS analysis; assay type: ADME, organism-based; conditions: Wistar, in vivo
Cytochrome P450 1A2 = Cytochrome P450 1A2 (Homo sapiens, UniProt P05177); test: Inhibition of CYP1A2 in human liver microsomes in presence of NADPH by LC-MS/MS analysis; assay type: ADME; summary of the method: as §4
Sequence of Cytochrome P450 1A2 (P05177 whole entry): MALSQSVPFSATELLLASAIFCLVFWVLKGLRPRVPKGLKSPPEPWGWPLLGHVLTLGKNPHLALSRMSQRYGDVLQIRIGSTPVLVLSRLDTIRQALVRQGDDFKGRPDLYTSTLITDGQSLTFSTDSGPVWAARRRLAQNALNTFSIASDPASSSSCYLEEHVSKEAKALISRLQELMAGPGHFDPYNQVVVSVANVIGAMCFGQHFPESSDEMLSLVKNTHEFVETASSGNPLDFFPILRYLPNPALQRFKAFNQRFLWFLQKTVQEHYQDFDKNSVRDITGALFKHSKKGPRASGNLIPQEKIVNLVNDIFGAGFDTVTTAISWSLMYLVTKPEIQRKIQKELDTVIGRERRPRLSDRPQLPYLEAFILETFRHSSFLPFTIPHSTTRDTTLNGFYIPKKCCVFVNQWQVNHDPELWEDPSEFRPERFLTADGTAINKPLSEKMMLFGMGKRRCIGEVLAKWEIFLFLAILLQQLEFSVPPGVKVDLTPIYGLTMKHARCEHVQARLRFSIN

Rattus norvegicus [25] = test: Cognitive enhancing effect in contextual fear conditioning rat model assessed as reversal of scopolamine-induced emotional memory deficits at 1 to 10 mg/kg, po administered for 1 hr followed by scopolamine challenge for 120 mins; assay type: functional, organism-based
Cytochrome P450 2B6 [26] = molecular target: T1, Cytochrome P450 2B6; test: Inhibition of CYP2B6 in human liver microsomes in presence of NADPH by LC-MS/MS analysis; assay type: ADME; summary of the method: as §4
[27] = molecular target: Alpha-2C adrenergic receptor (Homo sapiens, UniProt P18825); test: Inhibition of recombinant human adrenergic alpha 2C receptor expressed in CHO cells assessed as inhibition of 5-HT stimulated cAMP accumulation after 4 hrs by luciferase reporter gene assay; assay type: functional, cell-based
Sequence of Alpha-2C adrenergic receptor (P18825 whole entry): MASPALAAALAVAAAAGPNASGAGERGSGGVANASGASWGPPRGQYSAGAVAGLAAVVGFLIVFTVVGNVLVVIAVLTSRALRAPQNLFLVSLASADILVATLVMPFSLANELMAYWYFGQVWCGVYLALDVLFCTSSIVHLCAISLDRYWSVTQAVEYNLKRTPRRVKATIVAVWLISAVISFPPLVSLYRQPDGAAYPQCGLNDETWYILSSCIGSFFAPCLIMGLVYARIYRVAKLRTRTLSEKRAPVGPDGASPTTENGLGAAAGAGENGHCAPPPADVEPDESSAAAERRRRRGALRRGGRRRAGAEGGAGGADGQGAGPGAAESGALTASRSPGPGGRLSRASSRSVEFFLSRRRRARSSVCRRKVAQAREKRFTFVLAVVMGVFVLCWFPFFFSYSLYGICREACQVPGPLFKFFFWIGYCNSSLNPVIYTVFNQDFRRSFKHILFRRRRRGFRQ

[28] = Solubility of the compound in water; assay type: physicochemical; conditions: buffer

With COc1ccc2c(c1)c(CN1CCN(C)CC1)cn2S(=O)(=O)c1ccccc1Br.CS(=O)(=O)O.O the Activity (Rattus norvegicus [1]) was 1383%, the Activity (Salmonella typhimurium [2]) was “Non-Toxic” and the Activity (Rattus norvegicus [3]) was “inactive”. For the same compound, the IC50 (Cytochrome P450 2D6) was 13.2 µM, the Activity (Rattus norvegicus [4]) was “Non-Toxic” and the clearance [5] was 46.4 mL/min/kg. The Kp [6] was 1.48, the Ki (D(3) dopamine receptor) was 0.616 µM and the clearance [7] was 53 mL/min/kg. The Activity (PBL) was “Non-Toxic”, the Activity (Cytochrome P450 3A4) was “Not Active” and the Activity (Salmonella typhimurium [8]) was “Non-Toxic”. The Activity (Homo sapiens [9]) was “Non-Toxic”, the “inhibition (INH)” value [10] was “Not Active” and the fraction unbound at 6 h, 1 µM [11] was 0.02. For the same compound, the Activity (Salmonella typhimurium [12]) was “Non-Toxic”, the fraction unbound at 6 h, 1 µM [13] was 0.014 and the IC50 (Cytochrome P450 2C9) was greater than 10 µM. For the same compound, the Activity (Hepatocyte) was “Non-Toxic”, the IC50 (Cytochrome P450 2C19) was 5.7 µM and the bioavailability [14] was 35%. It also gave a Ki [15] of 2.57 µM, a half-life [16] of 57 min and a Vd [17] of 4.41 L/kg. The Activity (Homo sapiens [18]) was “Non-Toxic”, the Activity (Cytochrome P450 2B6 [19]) was “Not Active” and the AUC(0-t) [20] was 1360 ng·h/mL. For the same compound, the Activity (Rattus norvegicus [21]) was “Active”, the inhibition [22] was greater than 50% and the bioavailability [23] was 24.9%. The AUC(0-t) [24] was 784 ng·h/mL, the IC50 (Cytochrome P450 1A2) was greater than 10 µM and the Activity (Rattus norvegicus [25]) was “Active”. It also gave an IC50 (Cytochrome P450 2B6 [26]) greater than 10 µM, a Kb [27] of 0.619 µM and a solubility [28] of 1200 mg/mL.
